According to ChEMBL document CHEMBL3585281, “Antibacterial Labdane Diterpenoids from Vitex vestita” (2015):
Converted amounts (≈) assume the structure as drawn.

Columns and labels:
Assay type in all cases: functional
Bacillus cereus [1] = assay: Antibacterial activity against Bacillus cereus CIP 6624 after 18 hrs by agar dilution method; details: CIP 6624, 18 h
How it was run: (§1)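 Agar-dilution MIC against Gram-positive strains. Compounds in DMSO, geometric dilutions giving final 100−0.75 mg/L in Mueller Hinton agar. Strains grown 18 h at 37 °C in trypticase soy broth, diluted in sterile water, spotted by Steers inoculator (about 1000 UFC/spot). Plates incubated 18 h at 37 °C; DMSO blank; ofloxacin positive control. MIC = lowest concentration with no visible growth.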

Bacillus cereus [2] = assay: Antibacterial activity against Bacillus cereus N190 after 18 hrs by agar dilution method; details: N190, 18 h; how it was run: as §1
Bacillus cereus [3] = assay: Antibacterial activity against Bacillus cereus N258 after 18 hrs by agar dilution method; details: N258, 18 h; how it was run: as §1
Bacillus cereus [4] = assay: Antibacterial activity against Bacillus cereus N349 after 18 hrs by agar dilution method; details: N349, 18 h; how it was run: as §1
Bacillus spizizenii = assay: Antibacterial activity against Bacillus subtilis ATCC 6633 after 18 hrs by agar dilution method; details: ATCC 6633, 18 h; how it was run: as §1
Corynebacterium striatum = assay: Antibacterial activity against Corynebacterium striatum N840 after 18 hrs by agar dilution method; details: N840, 18 h; how it was run: as §1
Enterococcus avium = assay: Antibacterial activity against Enterococcus avium CIP 104053 after 18 hrs by agar dilution method; details: CIP 104053, 18 h; how it was run: as §1
[5] = test system: Enterococcus casseliflavus; assay: Antibacterial activity against Enterococcus casseliflavus N487 after 18 hrs by agar dilution method; details: N487, 18 h; how it was run: as §1
[6] = test system: Enterococcus casseliflavus; assay: Antibacterial activity against Enterococcus casseliflavus CIP 103018 after 18 hrs by agar dilution method; details: CIP 103018, 18 h; how it was run: as §1
Enterococcus durans = assay: Antibacterial activity against Enterococcus durans CIP 104999 after 18 hrs by agar dilution method; details: CIP 104999, 18 h; how it was run: as §1
Enterococcus faecalis [7] = assay: Antibacterial activity against Enterococcus faecalis CIP 103214 after 18 hrs by agar dilution method; details: CIP 103214, 18 h; how it was run: as §1
Enterococcus faecalis [8] = assay: Antibacterial activity against Enterococcus faecalis CIP 104676 after 18 hrs by agar dilution method; details: CIP 104676, 18 h; how it was run: as §1
Enterococcus faecalis [9] = assay: Antibacterial activity against Enterococcus faecalis N491 after 18 hrs by agar dilution method; details: N491, 18 h; how it was run: as §1
Enterococcus faecalis [10] = assay: Antibacterial activity against Enterococcus faecalis N518 after 18 hrs by agar dilution method; details: N518, 18 h; how it was run: as §1
Enterococcus faecalis [11] = assay: Antibacterial activity against Enterococcus faecalis N520 after 18 hrs by agar dilution method; details: N520, 18 h; how it was run: as §1
Enterococcus faecium [12] = assay: Antibacterial activity against Enterococcus faecium CIP 103014 after 18 hrs by agar dilution method; details: CIP 103014, 18 h; how it was run: as §1
Enterococcus faecium [13] = assay: Antibacterial activity against Enterococcus faecium CIP 107387 after 18 hrs by agar dilution method; details: CIP 107387, 18 h; how it was run: as §1
Enterococcus faecium [14] = assay: Antibacterial activity against Enterococcus faecium N490 after 18 hrs by agar dilution method; details: N490, 18 h; how it was run: as §1
Enterococcus faecium [15] = assay: Antibacterial activity against Enterococcus faecium N507 after 18 hrs by agar dilution method; details: N507, 18 h; how it was run: as §1
Enterococcus faecium [16] = assay: Antibacterial activity against Enterococcus faecium N733 after 18 hrs by agar dilution method; details: N733, 18 h; how it was run: as §1
Enterococcus faecium [17] = assay: Antibacterial activity against Enterococcus faecium N823 after 18 hrs by agar dilution method; details: N823, 18 h; how it was run: as §1
Enterococcus gallinarum [18] = assay: Antibacterial activity against Enterococcus gallinarum CIP 105985 after 18 hrs by agar dilution method; details: CIP 105985, 18 h; how it was run: as §1
Enterococcus gallinarum [19] = assay: Antibacterial activity against Enterococcus gallinarum N489 after 18 hrs by agar dilution method; details: N489, 18 h; how it was run: as §1
Enterococcus gallinarum [20] = assay: Antibacterial activity against Enterococcus gallinarum N492 after 18 hrs by agar dilution method; details: N492, 18 h; how it was run: as §1
Enterococcus hirae = assay: Antibacterial activity against Enterococcus hirae CIP 5855 after 18 hrs by agar dilution method; details: CIP 5855, 18 h; how it was run: as §1
Listeria innocua = assay: Antibacterial activity against Listeria innocua E044 after 18 hrs by agar dilution method; details: E044, 18 h; how it was run: as §1
Listeria monocytogenes [21] = assay: Antibacterial activity against Listeria monocytogenes CIP 103575 after 18 hrs by agar dilution method; details: CIP 103575, 18 h; how it was run: as §1
Listeria monocytogenes [22] = assay: Antibacterial activity against Listeria monocytogenes N783 after 18 hrs by agar dilution method; details: N783, 18 h; how it was run: as §1
Listeria monocytogenes [23] = assay: Antibacterial activity against Listeria monocytogenes N836 after 18 hrs by agar dilution method; details: N836, 18 h; how it was run: as §1
Listeria monocytogenes [24] = assay: Antibacterial activity against Listeria monocytogenes N851 after 18 hrs by agar dilution method; details: N851, 18 h; how it was run: as §1
Staphylococcus aureus [25] = assay: Antibacterial activity against Staphylococcus aureus ATCC 25923 after 18 hrs by agar dilution method; details: ATCC 25923, 18 h; how it was run: as §1
Staphylococcus aureus [26] = assay: Antibacterial activity against Staphylococcus aureus ATCC 9144 oxford after 18 hrs by agar dilution method; how it was run: as §1
Staphylococcus aureus [27] = assay: Antibacterial activity against Staphylococcus aureus CIP 483 after 18 hrs by agar dilution method; details: CIP 483, 18 h; how it was run: as §1
Staphylococcus aureus [28] = assay: Antibacterial activity against Staphylococcus aureus CIP 53154 after 18 hrs by agar dilution method; details: CIP 53154, 18 h; how it was run: as §1
Staphylococcus aureus [29] = assay: Antibacterial activity against Staphylococcus aureus CIP 53156 after 18 hrs by agar dilution method; details: CIP 53156, 18 h; how it was run: as §1
Staphylococcus aureus [30] = assay: Antibacterial activity against Staphylococcus aureus CIP 5710 after 18 hrs by agar dilution method; details: CIP 5710, 18 h; how it was run: as §1
Staphylococcus aureus [31] = assay: Antibacterial activity against Staphylococcus aureus CIP 7625 after 18 hrs by agar dilution method; details: CIP 7625, 18 h; how it was run: as §1
Staphylococcus aureus [32] = assay: Antibacterial activity against Staphylococcus aureus CRBIP 2121 after 18 hrs by agar dilution method; details: CRBIP 2121, 18 h; how it was run: as §1
[33] = test system: Staphylococcus epidermidis; assay: Antibacterial activity against Staphylococcus epidermidis CIP 53124 after 18 hrs by agar dilution method; details: CIP 53124, 18 h; how it was run: as §1
[34] = test system: Staphylococcus haemolyticus; assay: Antibacterial activity against Staphylococcus haemolyticus CIP 8156 after 18 hrs by agar dilution method; details: CIP 8156, 18 h; how it was run: as §1
[35] = test system: Staphylococcus intermedius; assay: Antibacterial activity against Staphylococcus intermedius N987 after 18 hrs by agar dilution method; details: N987, 18 h; how it was run: as §1
[36] = test system: Staphylococcus lugdunensis; assay: Antibacterial activity against Staphylococcus lugdunensis ATCC 43809 after 18 hrs by agar dilution method; details: ATCC 43809, 18 h; how it was run: as §1
[37] = test system: Staphylococcus saprophyticus; assay: Antibacterial activity against Staphylococcus saprophyticus CIP 76125 after 18 hrs by agar dilution method; details: CIP 76125, 18 h; how it was run: as §1
[38] = test system: Staphylococcus saprophyticus; assay: Antibacterial activity against Staphylococcus saprophyticus E260 after 18 hrs by agar dilution method; details: E260, 18 h; how it was run: as §1
Mammaliicoccus sciuri = assay: Antibacterial activity against Staphylococcus sciuri N993 after 18 hrs by agar dilution method; details: N993, 18 h; how it was run: as §1
Streptococcus agalactiae = assay: Antibacterial activity against Streptococcus agalactiae CIP 103227 after 18 hrs by agar dilution method; details: ATCC 13813, 18 h; how it was run: as §1

CC1(C)S[C@@H]2[C@H](NC(=O)[C@H](N)c3ccc(O)cc3)C(=O)N2[C@H]1C(=O)O [AMOXICILLIN]
MIC (Bacillus cereus [1]): 11 µM (≈ 4.02 µg/mL) | MIC (Bacillus cereus [2]): 44 µM (≈ 16.1 µg/mL) | MIC (Bacillus cereus [3]): 11 µM (≈ 4.02 µg/mL) | MIC (Bacillus cereus [4]): 11 µM (≈ 4.02 µg/mL) | MIC (Bacillus spizizenii): ≤ 0.2 µM | MIC (Corynebacterium striatum): 350 µM (≈ 128 µg/mL) | MIC (Enterococcus avium): 0.7 µM (≈ 0.256 µg/mL) | MIC [5]: 0.7 µM (≈ 0.256 µg/mL) | MIC [6]: 0.7 µM (≈ 0.256 µg/mL) | MIC (Enterococcus durans): 1.4 µM (≈ 0.512 µg/mL) | MIC (Enterococcus faecalis [7]): 1.4 µM (≈ 0.512 µg/mL) | MIC (Enterococcus faecalis [8]): 1.4 µM (≈ 0.512 µg/mL) | MIC (Enterococcus faecalis [9]): 0.7 µM (≈ 0.256 µg/mL) | MIC (Enterococcus faecalis [10]): 0.7 µM (≈ 0.256 µg/mL) | MIC (Enterococcus faecalis [11]): 3 µM (≈ 1.1 µg/mL) | MIC (Enterococcus faecium [12]): 0.7 µM (≈ 0.256 µg/mL) | MIC (Enterococcus faecium [13]): 175 µM (≈ 63.9 µg/mL) | MIC (Enterococcus faecium [14]): 22 µM (≈ 8.04 µg/mL) | MIC (Enterococcus faecium [15]): 350 µM (≈ 128 µg/mL) | MIC (Enterococcus faecium [16]): > 350 µM | MIC (Enterococcus faecium [17]): 350 µM (≈ 128 µg/mL) | MIC (Enterococcus gallinarum [18]): 1.4 µM (≈ 0.512 µg/mL) | MIC (Enterococcus gallinarum [19]): 0.7 µM (≈ 0.256 µg/mL) | MIC (Enterococcus gallinarum [20]): 0.7 µM (≈ 0.256 µg/mL) | MIC (Enterococcus hirae): 1.4 µM (≈ 0.512 µg/mL) | MIC (Listeria innocua): 0.7 µM (≈ 0.256 µg/mL) | MIC (Listeria monocytogenes [21]): 0.7 µM (≈ 0.256 µg/mL) | MIC (Listeria monocytogenes [22]): 0.7 µM (≈ 0.256 µg/mL) | MIC (Listeria monocytogenes [23]): 0.7 µM (≈ 0.256 µg/mL) | MIC (Listeria monocytogenes [24]): 0.7 µM (≈ 0.256 µg/mL) | MIC (Staphylococcus aureus [25]): 0.3 µM (≈ 0.11 µg/mL) | MIC (Staphylococcus aureus [26]): ≤ 0.2 µM | MIC (Staphylococcus aureus [27]): 0.3 µM (≈ 0.11 µg/mL) | MIC (Staphylococcus aureus [28]): 0.3 µM (≈ 0.11 µg/mL) | MIC (Staphylococcus aureus [29]): ≤ 0.2 µM | MIC (Staphylococcus aureus [30]): 0.7 µM (≈ 0.256 µg/mL) | MIC (Staphylococcus aureus [31]): 0.3 µM (≈ 0.11 µg/mL) | MIC (Staphylococcus aureus [32]): 175 µM (≈ 63.9 µg/mL) | MIC [33]: ≤ 0.2 µM | MIC [34]: ≤ 0.2 µM | MIC [35]: 88 µM (≈ 32.2 µg/mL) | MIC [36]: 0.7 µM (≈ 0.256 µg/mL) | MIC [37]: 0.7 µM (≈ 0.256 µg/mL) | MIC [38]: 0.7 µM (≈ 0.256 µg/mL) | MIC (Mammaliicoccus sciuri): 0.7 µM (≈ 0.256 µg/mL) | MIC (Streptococcus agalactiae): ≤ 0.2 µM
